# Experimental data reported in PubChem BioAssay.
# Activity calls are given as the source filed them.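 How the source made its calls, unless noted: active means viability at or under a set limit in both replicates, limit being median viability minus 3 SD (cut at about 48% in these data, passing the limit was not always enough); inconclusive means at or under the limit in just one replicate; inactive means at or above the limit in both replicates.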
# Legend:
# [1] = reducers of endogenous Her2 protein level, primary screen, SKBR3 breast tumor cells, AlphaScreen, ATP viability (AID 461;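 active means Her2 level under about 52% in both replicate screens, with viability over 70% of control, limit read from the data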;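 on Her2 level: lower value means less Her2 protein in the cells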;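 on viability: percent of carrier control wells set as 100% viability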); conditions: 18-24 h, measured here: SKBR3 viability, ATP luminescence, at 10 µM
# [2] = biological target: Receptor tyrosine-protein kinase erbB-2 (Homo sapiens) (UniProt P04626); assay: as above; conditions: 18-24 h, at 10 µM, stronger effect = lower value
# [3] = SK-BR-3 cell growth inhibitors, pilot screen, 24 h, human (AID 572;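 active means viability at or below 10% of carrier control in both of two separate runs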;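 further: compound exposure lasted between 18 and 24 h rather than exactly 24 h; 100% = carrier-treated control wells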); conditions: SK-BR-3 viability, CellTiter-Glo luminescence, at 10 µM, stronger effect = lower value
# [4] = HUVEC growth inhibition – cell-based, human, primary screen (AID 575;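 active means viability at or below 30% in both replicate assays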;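 further: 100% = median of untreated cell wells with 0.1% DMSO on each plate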); conditions: HUVEC proliferation, CellTiter-Glo luminescence, 72 h; at 10 µM; stronger effect = lower value
# How it was run: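 Timing: 72 h treatment at 37 °C; material: HUVEC primary cells; technique: CellTiter-Glo luminescence measuring cellular ATP; controls: vehicle and MePR control wells; measure: percent of median DMSO-control luminescence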
# [5] = growth inhibitors of H69AR lung tumor, primary screen, human, duplicate replicates (AID 580); conditions: H69AR lung tumor cells viability, ATP luminescence, 72 h; at 10 µM; stronger effect = lower value;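 further: 100% = mean luminescence of untreated wells and 0% = no signal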
# [6] = reversal of MRP1-mediated doxorubicin resistance, pilot screen, H69AR cells, doxorubicin co-treatment (AID 601;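 active means viability loss from added drug above about 55%, and viability with drug at most 40%, in both replicates, limit read from the data, passing the limit was not always enough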); conditions: CellTiter-Glo, 72 h, at 10 µM; for differential viability (reversal): stronger effect = higher value
# [7] = 384-well plate pilot, post-Golgi transport modulator project, inhibition of yeast transport mutant growth (AID 636; in the data active means inhibition above about 31%); conditions: absorbance 615 nm, about 18 h, stronger effect = higher value
# [8] = growth suppression of yeast trafficking mutant, preliminary HTS, modulators of trafficking downstream of Golgi apparatus project, 1536-format plate, OD 615 nm (AID 637; in the data active means inhibition above about 30%); conditions: yeast transport mutant growth, absorbance 615 nm, 18 h; stronger effect = higher value
# [9] = H69AR cells + 2 uM doxorubicin, measured here: viability with 2 uM doxorubicin, stronger effect = lower value
# [10] = H69AR cells, compound alone cytotoxicity
# Chain of Receptor tyrosine-protein kinase erbB-2 (Homo sapiens) (P04626 whole entry, looked up): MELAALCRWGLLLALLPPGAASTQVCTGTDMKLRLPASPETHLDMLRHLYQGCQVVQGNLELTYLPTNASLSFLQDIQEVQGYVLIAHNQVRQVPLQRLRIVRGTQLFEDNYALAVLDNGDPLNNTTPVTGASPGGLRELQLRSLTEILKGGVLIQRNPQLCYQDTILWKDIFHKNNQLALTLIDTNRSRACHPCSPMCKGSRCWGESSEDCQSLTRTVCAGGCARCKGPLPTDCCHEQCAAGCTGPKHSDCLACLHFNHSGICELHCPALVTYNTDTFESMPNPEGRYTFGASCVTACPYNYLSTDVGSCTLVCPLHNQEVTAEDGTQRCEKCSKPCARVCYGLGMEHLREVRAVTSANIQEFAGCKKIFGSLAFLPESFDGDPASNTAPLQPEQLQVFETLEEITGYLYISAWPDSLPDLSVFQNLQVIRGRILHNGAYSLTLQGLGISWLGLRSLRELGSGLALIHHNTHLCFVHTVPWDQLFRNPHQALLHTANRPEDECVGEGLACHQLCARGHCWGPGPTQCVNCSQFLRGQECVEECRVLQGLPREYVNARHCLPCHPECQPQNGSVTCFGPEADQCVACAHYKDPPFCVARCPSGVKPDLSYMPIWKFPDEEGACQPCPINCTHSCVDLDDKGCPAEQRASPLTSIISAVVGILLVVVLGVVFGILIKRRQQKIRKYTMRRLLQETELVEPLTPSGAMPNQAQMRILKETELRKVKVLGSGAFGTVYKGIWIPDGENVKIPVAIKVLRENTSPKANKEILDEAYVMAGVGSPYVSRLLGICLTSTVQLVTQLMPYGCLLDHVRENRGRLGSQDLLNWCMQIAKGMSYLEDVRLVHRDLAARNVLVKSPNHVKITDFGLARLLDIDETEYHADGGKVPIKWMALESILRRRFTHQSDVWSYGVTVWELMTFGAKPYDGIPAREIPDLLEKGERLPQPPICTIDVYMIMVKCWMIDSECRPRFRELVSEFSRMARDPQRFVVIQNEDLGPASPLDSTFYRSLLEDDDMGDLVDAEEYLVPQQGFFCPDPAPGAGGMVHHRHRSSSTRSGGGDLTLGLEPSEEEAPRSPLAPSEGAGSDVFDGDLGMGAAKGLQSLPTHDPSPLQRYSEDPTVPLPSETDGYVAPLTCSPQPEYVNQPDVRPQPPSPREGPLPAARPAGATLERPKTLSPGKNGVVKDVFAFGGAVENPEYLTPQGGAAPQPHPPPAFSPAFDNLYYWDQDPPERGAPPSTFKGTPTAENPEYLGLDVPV
SMILES,viability [1] [%],Her2 level [2],viability [3],viability [4],viability [5],differential viability (reversal) ([6]; H69AR cells + 2 uM doxorubicin),"viability [6, 9] [%]","viability [6, 10] [%]",inhibition [7],inhibition [8]
CC(NC(=O)NCCCC(=O)O)(C(F)(F)F)C(F)(F)F,104,82% (inactive),104% (inactive),97.6% (inactive),105% (inactive),8.72% (inactive),96.5,105,-7.53% (inactive),1.59% (inactive)
CCOc1cc2oc(=O)c3c(c2cc1Cl)CCC3,106,96% (inactive),106% (inactive),102% (inactive),85.6% (inactive),8.13% (inactive),77.5,85.6,-3.84% (inactive),2.38% (inactive)
Cc1nn(-c2ccccc2)c2c1C(O)n1c(nc3ccccc31)S2 (stereo not given),91,77.5% (inactive),91% (inactive),50.9% (inactive),26.2% (active),-8.14% (inactive),34.4,26.2,-6.85% (inactive),-0.79% (inactive)
COc1ccccc1CC(NC(C)=O)C(=O)NC1CCN(c2nnnn2-c2ccccc2)CC1 (stereo not given),97,102% (inactive),97% (inactive),94.8% (inactive),96.5% (inactive),-1.01% (inactive),97.5,96.5,-0.95% (inactive),0% (inactive)
CC1CN(C2CCCCC2)c2nc3c(c(=O)[nH]c(=O)n3C)n2C1 (stereo not given),90.5,95% (inactive),90.5% (inactive),86.1% (inactive),82.2% (inactive),-2.19% (inactive),84.4,82.2,-1.95% (inactive),7.3% (inactive)
COc1ccc2[nH]c(=O)c(CN(Cc3cccs3)Cc3nnnn3C(C)(C)C)cc2c1,77.5,90% (inactive),77.5% (inactive),58.7% (inactive),73.5% (inactive),7.29% (inactive),66.2,73.5,-6.13% (inactive),-0.95% (inactive)
CCOC(=O)c1[nH]c(C)c(C(=O)Nc2cc(OC)ccc2OC)c1C,81,65% (inactive),81% (inactive),47.4% (inactive),25.5% (active),-45.8% (inactive),71.3,25.5,-2.24% (inactive),-4.92% (inactive)
COC(=O)c1nc(N)sc1-c1ccccc1,96,93% (inactive),96% (inactive),95.1% (inactive),93.3% (inactive),13.3% (inactive),80,93.3,-6.13% (inactive),1.43% (inactive)
O=C1CCC(c2ccccc2)N1C(=O)c1cccnc1 (stereo not given),129,95.5% (inactive),129% (inactive),105% (inactive),98.8% (inactive),8.63% (inactive),90.2,98.8,-6.58% (inactive),-4.29% (inactive)
C1=Nc2c(NCc3ccccc3)ncnc2Oc2ccccc21,83,84.5% (inactive),83% (inactive),80.6% (inactive),91.7% (inactive),7.99% (inactive),83.7,91.7,2.13% (inactive),0.16% (inactive)
Cc1cc2oc(C(=O)NC3CCS(=O)(=O)C3)c(C)c2cc1C (stereo not given),99.5,98% (inactive),99.5% (inactive),97.7% (inactive),93.7% (inactive),22.6% (inactive),71,93.7,1.45% (inactive),1.48% (inactive)
CCc1ccc(NS(=O)(=O)c2ccc3[nH]cc(C(=O)N4CCCCC4)c(=O)c3c2)cc1,124,92% (inactive),124% (inactive),102% (inactive),89.6% (inactive),5.6% (inactive),84,89.6,-5.66% (inactive),-0.81% (inactive)
Cc1nc2oc3c(NCc4ccccn4)ncnc3c2c2c1COC(C)(C)C2,90,89% (inactive),90% (inactive),85.9% (inactive),99.2% (inactive),7.06% (inactive),92.2,99.2,-4.4% (inactive),-1.59% (inactive)
CN1C(=O)C(O)(CC(=O)c2ccc3c(c2)OCO3)c2ccccc21 (stereo not given),99.5,90.5% (inactive),99.5% (inactive),84.7% (inactive),82.5% (inactive),9.22% (inactive),73.3,82.5,0.52% (inactive),-0.83% (inactive)
Cc1cc(C)nc(N2CCC(C(=O)Nc3ccc4c(c3)CCC4)CC2)n1,81.5,85% (inactive),81.5% (inactive),54.9% (inactive),103% (inactive),7.34% (inactive),96,103,-4.74% (inactive),-2.67% (inactive)
CC(C)(C)n1nnnc1C(c1cccs1)N1CCN(Cc2ccccc2)CC1 (stereo not given),90,98.5% (inactive),90% (inactive),86% (inactive),84.3% (inactive),0.73% (inactive),83.6,84.3,-4.16% (inactive),-2.86% (inactive)
CC1(C)CC(=O)CC(C)(C)N1OC(=O)c1ccccn1,106,94% (inactive),106% (inactive),94% (inactive),102% (inactive),8.9% (inactive),93.6,102,-2.3% (inactive),5.74% (inactive)
COc1ccc(-c2noc(-c3ccccc3C(=O)Nc3cccnc3)n2)cc1,109,98.5% (inactive),109% (inactive),106% (inactive),86.5% (inactive),13.2% (inactive),73.3,86.5,-1.17% (inactive),0.79% (inactive)
Cc1nc2sc3c(c2c(=O)o1)CCC3,110,80.5% (inactive),110% (inactive),84.3% (inactive),88.1% (inactive),-14.3% (inactive),102,88.1,-3.42% (inactive),6.89% (inactive)
Cn1c(SCc2ccccc2)nnc1C1CCCNC1 (stereo not given),112,106% (inactive),112% (inactive),103% (inactive),90.8% (inactive),-4.07% (inactive),94.8,90.8,0% (inactive),0.17% (inactive)
Cc1n[nH]c(C)c1S(=O)(=O)Nc1ccc2c(c1)OCCO2,93,98.5% (inactive),93% (inactive),104% (inactive),104% (inactive),14.9% (inactive),89.3,104,-3.42% (inactive),-4.29% (inactive)
Cc1ccc(S(=O)(=O)N(C)c2ccc(OCC(=O)OCc3c(C)noc3C)cc2)cc1,92.5,97% (inactive),92.5% (inactive),95.4% (inactive),105% (inactive),6.56% (inactive),98.6,105,-1.71% (inactive),-10.3% (inactive)
Cc1nc(NC2=NCN(CCN3CCOCC3)CN2)nc2c(C)cccc12,114,91.5% (inactive),114% (inactive),77.3% (inactive),95.2% (inactive),-12.6% (inactive),108,95.2,-2.11% (inactive),-7.33% (inactive)
CC1Cc2ccccc2N1C(=O)CSc1nc2ccccc2n1CC(=O)N1CCOCC1 (stereo not given),97,91% (inactive),97% (inactive),94% (inactive),97.8% (inactive),7% (inactive),90.8,97.8,-6.13% (inactive),3.77% (inactive)
COc1ccc(S(=O)(=O)Cc2ccc(C(=O)N3CCN(Cc4ccccc4)CC3)o2)cc1,86.5,102% (inactive),86.5% (inactive),95% (inactive),84.9% (inactive),-0.78% (inactive),85.6,84.9,-1.41% (inactive),0.5% (inactive)
Cc1cc(=O)[nH]c(S/C=C/c2ccccc2)n1,91.5,95% (inactive),91.5% (inactive),77% (inactive),79.9% (inactive),0.47% (inactive),79.4,79.9,-3.12% (inactive),-2.86% (inactive)
O=P(O)(O)C(O)C(F)(F)C(F)(F)C(F)(F)C(F)F (stereo not given),108,77.5% (inactive),108% (inactive),110% (inactive),92.5% (inactive),-5.62% (inactive),98.1,92.5,-7.76% (inactive),-6.17% (inactive)
CC(=O)Nc1cccc(NC(=O)C2CCCN2C(=O)Nc2ccc(C)cc2)c1 (stereo not given),89,93.5% (inactive),89% (inactive),99.9% (inactive),100% (inactive),10.7% (inactive),89.7,100,-0.68% (inactive),-6.89% (inactive)
C/C(=C\C(=O)O)CC(=O)O,100,119% (inactive),100% (inactive),98% (inactive),84.5% (inactive),-15.7% (inactive),100,84.5,-7.5% (inactive),5.25% (inactive)
